Test results taken from ChEMBL document CHEMBL2057089, “Design and synthesis of novel p38α MAP kinase inhibitors: discovery of pyrazole-benzyl ureas bearing 2-molpholinopyrimidine moiety” (Bioorg Med Chem Lett, 2012).
pIC50: −log10 of the molar value.

Key:
[1] = target: Mitogen-activated protein kinase 14 (Homo sapiens, UniProt Q16539); assay: Inhibition of human recombinant P38alpha-mediated ATF2 phosphorylation after 1 hr
[2] = Antiinflammatory activity in human whole blood cells assessed as inhibition of LPS-induced TNFalpha production after 4 hrs by time-resolved fluorescence assay; format: functional, cell-based
Summary of the method: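 Freshly drawn heparinized human whole blood was given compound diluted in human serum AB and preincubated 1 h at 37 °C. It was then stimulated with LPS (200 ng/mL, E. coli O111:B4) for 4 h at 37 °C. Supernatant TNF-α was read by homogeneous time-resolved fluorescence.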

Mus musculus [3] = assay: Antiinflammatory activity in BALB/c mouse model of endotoxic shock assessed as inhibition of LPS-induced TNFalpha production at 100 mg/kg, po administered 30 mins before LPS challenge measured after 60 mins by ELISA; format: functional
Summary of the method: (§1)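 Male BALB/c mice, 8 weeks old, were dosed orally at 10 mL/kg. Controls received vehicle (27% hydroxypropyl-β-cyclodextrin, 10 mL/kg). LPS (1 mg/kg) was injected i.p. 30 min after dosing. Blood was taken 60 min after LPS, and serum was separated for TNF-α measurement.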

Mus musculus [4] = assay: Hepatotoxicity in Crlj:CD1(ICR) mouse assessed as change in plasma AST level at 2000 mg/kg, po administered for 5 consecutive days measured 24 hrs post final dosing (reference value: 45 +/- 11 U/L); format: toxicity, organism-based; parameters: dose 2000 mg/kg, route oral; conditions: in vivo
Mus musculus [5] = assay: Hepatotoxicity in Crlj:CD1(ICR) mouse assessed as change in plasma AST level at 500 mg/kg, po administered for 5 consecutive days measured 24 hrs post final dosing (reference value: 45 +/- 11 U/L); format: toxicity, organism-based; parameters: dose 500 mg/kg, route oral; conditions: in vivo
Mus musculus [6] = assay: Antiinflammatory activity in BALB/c mouse model of endotoxic shock assessed as inhibition of LPS-induced TNFalpha production at 50 mg/kg, po administered 30 mins before LPS challenge measured after 60 mins by ELISA; format: functional; summary of the method: as §1
Mus musculus [7] = assay: Hepatotoxicity in Crlj:CD1(ICR) mouse assessed as change in plasma ALT level at 1000 mg/kg, po administered for 5 consecutive days measured 24 hrs post final dosing (reference value: 24 +/- 4 U/L); format: toxicity, organism-based; parameters: dose 1000 mg/kg, route oral; conditions: in vivo
Mus musculus [8] = assay: Hepatotoxicity in Crlj:CD1(ICR) mouse assessed as change in plasma ALT level at 500 mg/kg, po administered for 5 consecutive days measured 24 hrs post final dosing (reference value: 24 +/- 4 U/L); format: toxicity, organism-based; parameters: dose 500 mg/kg, route oral; conditions: in vivo
Mus musculus [9] = assay: Antiinflammatory activity in po dosed BALB/c mouse model of endotoxic shock assessed as inhibition of LPS-induced TNFalpha production administered 30 mins before LPS challenge measured after 60 mins by ELISA
Mus musculus [10] = assay: Hepatotoxicity in Crlj:CD1(ICR) mouse assessed as change in plasma AST level at 1000 mg/kg, po administered for 5 consecutive days measured 24 hrs post final dosing (reference value: 45 +/- 11 U/L); format: toxicity, organism-based; parameters: dose 1000 mg/kg, route oral; conditions: in vivo
Mus musculus [11] = assay: Hepatotoxicity in Crlj:CD1(ICR) mouse assessed as change in plasma ALT level at 2000 mg/kg, po administered for 5 consecutive days measured 24 hrs post final dosing (reference value: 24 +/- 4 U/L); format: toxicity, organism-based; parameters: dose 2000 mg/kg, route oral; conditions: in vivo
Mus musculus [12] = assay: Hepatotoxicity in Crlj:CD1(ICR) mouse assessed as change in plasma total bilirubin level at 500 to 1000 mg/kg, po administered for 5 consecutive days measured 24 hrs post final dosing; format: toxicity, organism-based; parameters: dose 500-1000 mg/kg, route oral; conditions: in vivo
Mus musculus [13] = assay: Hepatotoxicity in Crlj:CD1(ICR) mouse assessed as change in plasma direct bilirubin level at 500 to 1000 mg/kg, po administered for 5 consecutive days measured 24 hrs post final dosing; format: toxicity, organism-based; parameters: dose 500-1000 mg/kg, route oral; conditions: in vivo
Mus musculus [14] = assay: Hepatotoxicity in Crlj:CD1(ICR) mouse assessed as change in plasma AST level at 500 to 1000 mg/kg, po administered for 5 consecutive days measured 24 hrs post final dosing; format: toxicity, organism-based; parameters: dose 500-1000 mg/kg, route oral; conditions: in vivo

Mitogen-activated protein kinase 14, sequence (Q16539 whole entry): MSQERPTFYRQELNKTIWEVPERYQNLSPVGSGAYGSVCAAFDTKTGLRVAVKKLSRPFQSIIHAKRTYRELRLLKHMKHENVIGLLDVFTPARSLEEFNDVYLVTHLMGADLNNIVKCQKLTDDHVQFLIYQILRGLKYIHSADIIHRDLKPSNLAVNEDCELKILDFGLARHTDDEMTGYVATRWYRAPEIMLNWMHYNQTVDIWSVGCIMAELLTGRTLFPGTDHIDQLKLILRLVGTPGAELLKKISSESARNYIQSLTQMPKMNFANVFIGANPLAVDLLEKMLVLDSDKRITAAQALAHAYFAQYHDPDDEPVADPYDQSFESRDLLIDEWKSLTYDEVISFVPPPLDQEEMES

| Compound | pIC50 [1] | pIC50 [2] | further results |
| --- | --- | --- | --- |
| Cc1ccc(-n2nc(C(C)(C)C)cc2NC(=O)NCc2cc(F)cc(F)c2Oc2ccnc(N3CCOCC3)n2)cc1 | 8.52 | 7.32 | – |
| Cc1ccc(-n2nc(C(C)(C)C)cc2NC(=O)NCc2cc(Cl)ccc2Oc2ccnc(N3CCOCC3)n2)cc1 | 8.30 | 6.72 | inhibition in vivo at 100 mg/kg (Mus musculus [3]): 81% |
| Cc1ccc(-n2nc(C(C)(C)C)cc2NC(=O)NCc2ccccc2Oc2ccnc(N3CCCCC3)n2)cc1 | 7.89 | – | – |
| Cc1ccc(-n2nc(C(C)(C)C)cc2NC(=O)NCc2cc(F)ccc2Oc2ccnc(N3CCOCC3)n2)cc1 | 8.40 | 6.64 | Activity (Mus musculus [4]): 46 U/L; Activity (Mus musculus [5]): 42 U/L; inhibition in vivo at 50 mg/kg (Mus musculus [6]): 84%; Activity (Mus musculus [7]): 32 U/L; Activity (Mus musculus [8]): 26 U/L; ED50 (Mus musculus [9]): 16 mg/kg; Activity (Mus musculus [10]): 47 U/L; Activity (Mus musculus [11]): 28 U/L |
| Cc1ccc(-n2nc(C(C)(C)C)cc2NC(=O)NCc2ccccc2Oc2ccnc(Cl)n2)cc1 | 7.70 | – | – |
| Cc1ccc(-n2nc(C(C)(C)C)cc2NC(=O)NCc2cc(F)cc(Cl)c2Oc2ccnc(N3CCOCC3)n2)cc1 | 7.96 | 6.96 | – |
| Cc1ccc(-n2nc(C(C)(C)C)cc2NC(=O)NCc2cc(C(F)(F)F)ccc2Oc2ccnc(N3CCOCC3)n2)cc1 | 7.46 | < 5.00 | – |
| Cc1ccc(-n2nc(C(C)(C)C)cc2NC(=O)NCc2ccccc2Oc2ccnc(N3CCOCC3)n2)cc1 | 7.92 | 6.14 | inhibition in vivo at 50 mg/kg (Mus musculus [6]): 65% |
| Cc1ccc(-n2nc(C(C)(C)C)cc2NC(=O)NCc2cc(C)ccc2Oc2ccnc(N3CCOCC3)n2)cc1 | 7.89 | 6.01 | – |
| Cc1ccc(-n2nc(C(C)(C)C)cc2NC(=O)Nc2ccc(OCCN3CCOCC3)c3ccccc23)cc1 [DORAMAPIMOD] | – | 6.22 | inhibition in vivo at 50 mg/kg (Mus musculus [6]): 82%; Activity (Mus musculus [12]): Toxic; Activity (Mus musculus [13]): Toxic; Activity (Mus musculus [14]): Toxic |
| Cc1ccc(-n2nc(C(C)(C)C)cc2NC(=O)NCc2cc(F)cc(C)c2Oc2ccnc(N3CCOCC3)n2)cc1 | 7.85 | – | – |
| Cc1ccc(-n2nc(C(C)(C)C)cc2NC(=O)NCc2ccccc2O)cc1 | 5.82 | – | – |
